Source: PubChem (several laboratories)
Lmaj promast = Leishmania major promastigote growth inhibition, primary screen | AID 1063, 2008 | inhibition, % at 10 µM | actives 9% (n = 200,000) | Leishmania major promastigotes, resazurin fluorescence viability; in the data active means inhibition above about 50%;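 further: promastigotes grown with compound for 44 hours at 28 °C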
WT yeast gro inh = growth inhibition of WT strain, primary screen, mitochondrial fusion inhibitor project, WT and mutant strains, chemical genetic; mitochondrial fusion phenotypic screen; inhibition, % at 10 µM; actives 2.1% (n = 190,000); in the data active means inhibition above about 58%; tested in S. cerevisiae
ABCG2 block = ABCG2 efflux pump inhibitors, primary screen, multiplex with ABCB1, IgMXP3 cells, flow cytometry | Broad substrate specificity ATP-binding cassette transporter ABCG2 (Homo sapiens), Q9UNQ0 | JC-1 efflux | inhibition, % at 6.6 µM | actives 0.1% (n = 190,000);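 active means inhibition above 80%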;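 further: 0% = DMSO and 100% = nicardipine control wells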
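Incubation: cells with compound and JC-1, 10 min at 25 °C, rotating, no wash / Test system: IgMXP3 (ABCG2) plus far-red-tagged CCRF-Adr (ABCB1) cells / Compound dosing: one concentration, 6.6 µM final / Also added: JC-1 fluorescent substrate / Evaluation: efflux inhibition in percent versus controls / Detection: flow cytometry, 530 nm JC-1 signal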
ABCB1 block = ABCB1 efflux pump inhibitors, primary screen, cell-based, multiplex, flow cytometry, ABCG2 counter-screen; actives 0.067% (n = 190,000); inhibition, % at 6.6 µM; CCRF-Adr cells, JC-1 efflux; in the data active means inhibition above about 40%;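 further: 0% = vehicle and 100% = reference inhibitor; higher value means more JC-1 retained so stronger ABCB1 efflux block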
RAM inhibit = inhibitors of the yeast RAM network, primary screen, dse1pr::URA3 reporter, 5-FOA selection. actives 1.8% (n = 190,000). S. cerevisiae dse1pr::URA3 reporter, 5-FOA growth OD615, 2 d; analog-sensitive cbk1-as2 kinase mutant strain. AID 868, 2007. inhibition, % at 50 µM;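 active means inhibition above a set limit, 3 SD over mean compound inhibition, cut at about 8.4% in these data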;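 further: 0% = DMSO-only wells with no growth and 100% = 10 µM 1-NA-PP1 full growth; inhibition rescues growth on 5-FOA so higher OD means more RAM inhibition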
The depositor's hits bear a star; / = no result given. The list is not random: actives were taken first. Their share in the collection is about 12%.

SMILES	Lmaj promast	WT yeast gro inh	ABCG2 block	ABCB1 block	RAM inhibit
CC1(C)CC(=O)C2=C(C1)N=C1c3ccccc3C(=O)C1C2c1ccc(Cl)cc1 (stereo not drawn)	94*	25	7	1	4
Cn1c(=O)oc2cc(S(=O)(=O)N3CCN(Cc4ccc5c(c4)OCO5)CC3)ccc21	76*	6	4	1	0
Cc1c(O)c2c(=O)n(-c3ccccc3)c(-c3ccccc3)cc2oc1=O	29	-1	1	0	5
COc1ccccc1NC(=S)N(Cc1ccccc1)Cc1cccnc1	33	-5	3	0	2
O=C(NC(c1ccccc1)c1c(O)ccc2ccccc12)c1ccccc1Cl (stereo not drawn)	100*	41	2	0	1
COc1ccc2[nH]c(=O)c(CN(C(C)=O)C3CCCCC3)cc2c1	-1	17	0	0	2
CCO[C@@H]1OC(C(=O)NCc2ccccc2)=C[C@H](c2ccc(Br)cc2)[C@H]1CCCO	38	25	0	0	8
Cc1ccc(C(=O)C2CCN(CC(=O)N3CCN(c4ccc(F)cc4)CC3)CC2)cc1	89*	11	15	0	3
COc1ccc2c(c1)CC/C(=C/c1ccncc1)C2=O	75*	3	24	2	1
Cc1ccc(C(C)C)cc1OCCCCN1CCCC1	99*	32	2	0	-2
COc1ccc(N2CCN(C(=O)C(Cc3ccccc3)n3cccc3)CC2)cc1 (stereo not drawn)	6	18	3	1	3
CC(Nc1cccc2ccccc12)C(=O)N/N=C/c1ccc([N+](=O)[O-])cc1 (stereo not drawn)	0	45	5	0	1
O=C(C/C=N/OCc1ccc(Cl)cc1)c1cnc(-c2ccccc2)s1	-5	-5	1	0	11*
O=C(O)CCNS(=O)(=O)c1ccc2c(c1)OCCCO2	-1	5	2	0	0
Cc1ccc(NC(=O)c2ccc3c(c2)OCCO3)cc1S(=O)(=O)Nc1cccc(Cl)c1	41	47	3	2	6
O=C(CCC1CCCN(Cc2cccc3c2OCO3)C1)NCc1ccc(F)c(F)c1 (stereo not drawn)	87*	10	4	1	1
COc1cc(-c2nc3c(c(C)nn3-c3ccccc3)c3cc(OC)c(OC)cc23)ccc1O	-3	-6	1	2	8.9*
N/C(=N\OC(=O)CC1CCCCC1)c1cccc([N+](=O)[O-])c1	68*	32	27	1	-1
Cc1cc(C)cc(-n2ccnc2SCC(=O)O)c1	13	-11	-2	0	0
CS(=O)(=O)N1N=C(c2cccs2)CC1c1ccco1 (stereo not drawn)	-3	12	0	0	1
Cc1cc(OCC(O)CN2CCN(C)CC2)ccc1C(C)C (stereo not drawn)	90*	2	1	0	-1
Cc1ccc(-c2ccc(/C=C3\C(=O)ON=C3c3ccccc3)o2)c([N+](=O)[O-])c1	98*	36	-2	0	7
CC/C(=C\c1oc2cc3ccccc3cc2[n+]1CC)Nc1ccccc1	100*	42	3	1	-1
Cc1cccc(NC(=O)c2cc(-c3ccccn3)nc3ccccc23)c1C	36	-1	15	2	0
CC(NS(=O)(=O)c1cccc(Cl)c1)C(=O)N(C)C1CCN(C)CC1 (stereo not drawn)	-1	-3	1	1	0
SMILES	Lmaj promast	WT yeast gro inh	ABCG2 block	ABCB1 block	RAM inhibit
O=C(Nc1cccc([N+](=O)[O-])c1)Nc1cccs1	5	1	15	-1	0
Cc1ccccc1CC1(CO)CCCN(C(=O)c2ccc3ncccc3c2)C1 (stereo not drawn)	6	-2	2	1	1
O=C(C1=C[C@H](c2csc3ccccc23)C[C@H](OCCCCO)O1)N1CCN(Cc2ccccc2)CC1	22	19	8	10	4
O=C(N/N=C/c1ccc(O)cc1O)/C(=C/c1ccccc1)CCO	98*	3	16	1	3
CCOC(=O)CSC1=C(C#N)C(c2ccc3c(c2)OCO3)CC(=O)N1 (stereo not drawn)	73*	5	1	0	0
O=C(COC(=O)CNC(=O)c1ccc(Cl)cc1)Nc1ccc2c(c1)OCCO2	57*	5	10	0	3
Cc1ccc(NC(=O)c2cccc(OC(F)F)c2)c(OC(F)F)c1	-4	28	21	2	2
CCn1c2ccccc2c2cc(CN3CCN(S(=O)(=O)Cc4ccccc4)CC3)ccc21	55*	-13	7	2	7
Cc1nc(-c2ccccc2O)n(-c2ccccc2)n1	13	14	0	0	2
